Bioassay records as filed in PubChem.
Sampled rows, rich in hits. Any-hit rate of the full collection: about 1.8%.
C8 TRAIL sens – sensitizes caspase-8 expressing cells to TRAIL; NB7+C8 cells + TRAIL, ATPlite viability luminescence; inhibition (viability loss, TRAIL sensitization), % at 10 µM; actives 1% (n = 360,000);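 active = compounds causing at least 50% loss of cell viability in the single-dose screen, relative to plate controls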
FLuc act counter – firefly luciferase counter-screen for stimulation assays. ATPlite luciferase biochemical, luminescence, 10 min; 0 = ATP-free wells, 1 = DMSO control. 200,000 tested, under 10 active. activation factor at 10 µM. P08659;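 active = luciferase activation factor, scaled between plate controls, of at least 2 with compound at 10 µM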
Target sequence (P08659 whole entry, looked up): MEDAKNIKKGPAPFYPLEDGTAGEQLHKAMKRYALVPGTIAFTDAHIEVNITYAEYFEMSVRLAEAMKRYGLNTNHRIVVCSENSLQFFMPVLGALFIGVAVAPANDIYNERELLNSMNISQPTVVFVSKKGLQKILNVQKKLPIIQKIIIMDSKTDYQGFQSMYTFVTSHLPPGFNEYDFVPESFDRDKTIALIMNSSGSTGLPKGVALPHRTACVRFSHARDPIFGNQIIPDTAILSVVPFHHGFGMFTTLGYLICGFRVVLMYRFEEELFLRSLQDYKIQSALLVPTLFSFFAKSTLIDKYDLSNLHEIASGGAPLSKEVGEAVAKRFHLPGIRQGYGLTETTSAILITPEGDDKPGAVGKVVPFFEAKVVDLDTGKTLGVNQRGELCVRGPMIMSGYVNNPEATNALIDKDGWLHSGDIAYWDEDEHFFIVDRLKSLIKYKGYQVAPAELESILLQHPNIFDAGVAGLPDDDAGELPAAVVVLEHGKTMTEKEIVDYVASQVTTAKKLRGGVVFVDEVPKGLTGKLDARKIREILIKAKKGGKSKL
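System: luciferase plus luciferin reagent, cell-free; medium: PBS as buffer for the ATP substrate; dosing: test compounds dosed from 2 mM stocks in 100% DMSO; timing: 10 min post-reagent at room temperature; measured by: luminescence measurement of luciferase light output; evaluation: luciferase activation, seen as luminescence increase over controls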
iPSC survival up – enhancers of human iPSC single-cell survival. hiPSC single-cell survival, ATPlite luminescence; 100% = ROCK inhibitor wells, 0% = DMSO. survival enhancement, % at 20 µM. actives 0.044% (n = 360,000). AID 602274; in the data active = survival enhancement above about 18%;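 also: cells exposed to compounds for 16 hours before the ATP read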
FLuc inhib CS – Photinus pyralis luciferase inhibition counter-screen; P08659; inhibition, % at 10 µM; ATPLite firefly luciferase biochemical luminescence, 10 min; actives 1.5% (n = 200,000);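 active = inhibition above about 50% when tested at 10 µM, limit read from the data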
beta cell repl – inducers of beta-cell replication in MIN6 cells; MIN6 cells proliferation, ATPlite luminescence, 48 h; cells starved in 0.2% serum; 100% = growth in 10% serum; proliferation, % at 10 µM; actives 0.29% (n = 330,000); AID 2380;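 active = compounds whose signal lies at least 3.5 SD above the mean of all wells on their plate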;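 also: 0% = DMSO-treated cells in low-serum medium and 100% = 10% serum control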
PPC-1+TRAIL kill – PPC-1 cancer cell killing with TRAIL present | cell killing (% activity), % at 4 µM or 5 µM | PPC-1 cells + TRAIL, ATPLite viability luminescence | AID 1443 | actives 0.41% (n = 220,000);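 active = cell killing above 50% in the first pass at 4 µM, then a duplicate retest at 5 µM averaging 50% or more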;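 also: plate controls were cells with TRAIL plus DMSO for no effect and medium-only wells lacking cells for full effect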
* marks the source's active call; other numbers are inactive results; x = not tested or not shown.

SMILES | C8 TRAIL sens | FLuc act counter | iPSC survival up | FLuc inhib CS | beta cell repl | PPC-1+TRAIL kill
N/C(=N\OC(=O)c1ccccc1)C(C(=O)NOC(=O)c1ccccc1)C1CCCCC1 (centres undefined) | 91* | x | 0 | x | x | x
C/C(Cn1nnc([N+](=O)[O-])n1)=N\NC(=O)c1ccccc1O | 59* | x | 5 | x | -3 | 7
COc1ccccc1C(=O)NCCC(=O)NCC(C)(C)N1CCOCC1 | -8 | x | -1 | x | -3 | x
COc1ccc(CCNC(=O)c2cccc(S(=O)(=O)N3CCCC3)c2)cc1OC | 1 | x | -1 | x | -1 | x
COc1ccc(C2=Nc3ccccc3OC2)cc1 | 13 | 0.5 | 2 | 51* | -5 | 9
Cc1cc(-c2ccccc2)n2ncc(-c3ccccc3)c2n1 | 62* | 0.1 | -3 | 85* | -3 | 55*
N#C/C(=C\c1ccco1)c1nc2ccccc2s1 | 46 | 0.3 | -3 | 68* | -3 | 38
COC(=O)C1=C(C(=O)OC)[C@@H]2N(Cc3ccccc3)c3ccccc3[C@@]23C[C@@H](C(=O)OC)N(C(=O)c2cccs2)C3=N1 | 54* | x | -2 | x | -9 | 5
CCCCn1c(=O)[nH]c(=O)c2c1nc(-c1cc(Br)c(OCC)c(OC)c1)n2C | -26 | x | 0 | x | 0 | x
c1ccc2oc(-c3ccc4nc[nH]c4c3)nc2c1 | 37 | 0.3 | -3 | 68* | -4 | 24
Cc1cc2nc(-c3cccnc3SCC(=O)NC(C)C)[nH]c2cc1C | 34 | 0.3 | -1 | 70* | -4 | 38
Cc1ccc(Cl)cc1N(C)C(=O)Cn1ncc2c([nH]c3ccccc32)c1=O | 0 | x | 0 | x | -6 | x
CCOC(=O)CN1C(=O)S/C(=C/c2cc(C)n(-c3ccccn3)c2C)C1=O | 24 | 0.7 | -3 | 27 | 2 | 18
COC(=O)c1ccccc1S(=O)(=O)N1CCC(C(=O)OC(C)C(=O)Nc2ccccc2OC)CC1 (centres undefined) | 17 | x | 1 | x | 4 | x
COc1cccc2c1C(CO)N1C(C#N)C3CC(C(=O)O)C(C1C2)N3C (centres undefined) | 59* | x | -4 | x | -5 | 43
O=C(OCc1cnc(Cl)s1)c1ccccc1Cl | 0 | 1 | -2 | -5 | -3 | 13
COc1cccc2sc3ccc(C#CC4(O)CCCCC4)cc3c(=O)c12 | 54* | x | -3 | x | -9 | x
CC1(C)N=C(N)N=C(N)N1c1ccc(OCCCOc2ccccc2)c(Cl)c1 | 71* | x | 1 | x | x | 41
Cc1ccc(OCCC(=O)OCC(=O)Nc2cc(S(=O)(=O)N(C)C)ccc2C)cc1 | -3 | 0.4 | -1 | 58* | -2 | 22
O=C(NCc1cccc(OC(F)(F)F)c1)c1ccc2c(c1)S(=O)(=O)c1cc(Cl)ccc1C2=O | 11 | x | 2 | x | -2 | x
CC(C)C[C@H](NC(=O)c1nc[nH]c1C(=O)N[C@@H](CCCCNC(=O)OC(C)(C)C)C(=O)OC(C)(C)C)C(=O)OC(C)(C)C | 51* | x | -3 | x | -8 | 8
Fc1ccc(C2=Nc3cccc4cccc(c34)N2)cc1 | -2 | 0.9 | -1 | 6 | -5 | -7
O=C(O)COc1ccc(/C=N/Nc2nc(Nc3ccccc3)nc(N3CCCCC3)n2)cc1 | 23 | 0.5 | -3 | 55* | -1 | 18
Cc1ccc(C(=O)Nc2cnc3ccccn3c2=O)cc1 | 9 | 0.8 | -1 | 16 | -4 | 38
c1ccc2nc3c(nc2c1)[nH]c1ccccc13 | 52* | 0.6 | -1 | 45 | -3 | 31
SMILES | C8 TRAIL sens | FLuc act counter | iPSC survival up | FLuc inhib CS | beta cell repl | PPC-1+TRAIL kill
CCCc1ccc(C(=O)O/N=C(\N)c2ccccn2)cc1 | 89* | x | 0 | x | -4 | x
N/C(=N\OC(=O)CCC1CCCCC1)c1cccnc1 | -1 | 0.4 | 2 | 63* | -2 | 1
O=C(NCc1ccccc1)c1cc(C2CCCN(C(=O)CCCc3ccccc3)C2)on1 (centres undefined) | 11 | x | -3 | x | x | x
Cc1cc(NC(=O)c2ccccc2)sc1C | 30 | 0.4 | -3 | 64* | -2 | 28
Cc1cc(C(=O)Cn2cc(C(F)(F)F)ccc2=O)c(C)n1-c1ccccc1 | -8 | 1 | -1 | 1 | 0 | 17
Cc1ccc(-n2ncc3c(N4CCCC(C)C4)ncnc32)c(C)c1 (centres undefined) | 28 | x | -1 | x | -3 | 21
N/C(=N\OC(=O)c1cccc2ccccc12)c1ccccn1 | 56* | x | -1 | x | -7 | 31
CN1C/C(=C/c2ccncc2)C(=O)/C(=C/c2ccncc2)C1 | 12 | x | -1 | x | -2 | x
Cc1ccc(-c2cc(-c3ccccc3)no2)cc1 | 55* | x | -5 | x | -4 | x
Cc1ccsc1C(=O)C1CCCN(Cc2cc(F)ccc2-n2cccn2)C1 (centres undefined) | 17 | 1.1 | 0 | -8 | -4 | 3
O=C(Nc1ccon1)c1ccc2c(c1)OCO2 | 8 | 0.9 | -1 | 5 | 3 | -9
O=C(Nc1ccc(N2CCN(C(=O)c3ccco3)CC2)c(Cl)c1)c1cc2ccccc2o1 | 61* | 1 | -1 | 3 | -6 | 21
COc1ccc(NC(=O)c2cc(C3CCCCN3S(=O)(=O)c3cn(C)cn3)on2)c(C)c1 (centres undefined) | -11 | x | 3 | x | x | x
Cc1nc(N/N=C/c2ccccn2)sc1C | x | 0.1 | x | 94* | x | 70*
Cc1ccc(C(=O)/C=C/Nc2ccc3c(c2)OCO3)cc1 | 61* | 0.2 | -4 | 80* | -4 | 50
CC1(C)CC(=O)C2=C(C1)Nc1ccccc1S2 | 12 | x | 0 | x | -1 | -2
CC(C)C(=O)N1CCN(c2ccccc2NC(=O)c2cc([N+](=O)[O-])ccc2N2CCOCC2)CC1 | 10 | 1 | 0 | -2 | 3 | -2
Cc1c(C)c2ccc(OCC(=O)Nc3ccccn3)c(C)c2oc1=O | 93* | x | -1 | x | -7 | x
COc1ccc(CCN=Cc2c(C)[nH]n(-c3ccc([N+](=O)[O-])cc3)c2=O)cc1OC | -7 | 1 | 5 | -4 | -2 | 16
CCn1c2c(c(=N)c3c1CCC3)CCC2 | 25 | 1.1 | -2 | -9 | 0 | 12
NC(=S)N/N=C\c1c(OCc2ccccc2Cl)ccc2ccccc12 | 14 | 1 | -1 | -2 | -6 | 14
Cc1ccc([C@@H]2C[C@H]3[C@@H](CN2S(=O)(=O)c2ccc(C)cc2)C(=O)C[C@@H](c2ccccc2F)N3S(=O)(=O)c2ccc(C)cc2)cc1 | -9 | x | -1 | x | x | x
COc1cc(/C=C2/C(=O)c3cccc([N+](=O)[O-])c3C2=O)c(Br)cc1O | 19 | 0.4 | -1 | 64* | x | 10
NC(N)=Nc1ccc(C=C2C=Cc3ccccc32)cc1 | 87* | x | -1 | x | x | x
COc1ccc(C)cc1S(=O)(=O)N1c2ccc(C)cc2C2CN(C)CCC21 (centres undefined) | -2 | x | 0 | x | -4 | x
